Screens from PubChem BioAssay.
hERG rescue: compounds protecting human hERG from proarrhythmic drug block. Q12809. CHO-hERG, FluxOR thallium flux, dofetilide IC70 present. activation (rescue from dofetilide block), less the hit threshold, % at 10 µM. hit rate 0.51% among 310,000;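 active = activation above the mean of controls blocked by dofetilide plus 5 SD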;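 also: thallium influx through hERG after potassium depolarization seen as dye fluorescence rise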
Kir21 inh: Kir2.1 (mouse) channel inhibition. AID 1672. hit rate 0.85% among 310,000. B-score at 10 µM. HEK293-Kir2.1, FluxOR thallium flux fluorescence; hits give low values. P35561;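 active = fluorescence ratio B-score at or below minus 3 SD of library scores, with starting-brightness B-score within 2 SD, cut at about -4.2 in these data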;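 also: channel flux triggered by added potassium and thallium sulfate stimulus; B-score of peak minus minimum fluorescence over baseline after thallium stimulus; more negative B-score means stronger Kir2.1 block with less thallium influx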
KCNQ1 inh: inhibitors of human KCNQ1 potassium channel; P51787; hit rate 1.3% among 310,000; CHO-K1 KCNQ1, FluxOR thallium flux fluorescence; hits give high values; B-score at 10 µM;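 active = compounds whose thallium flux B-score, printed positive for inhibition, exceeds three library SD while starting fluorescence stays within three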;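 also: channel opened by potassium depolarization with thallium stimulus after 20 min compound exposure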
Target sequence (P51787 whole entry, looked up): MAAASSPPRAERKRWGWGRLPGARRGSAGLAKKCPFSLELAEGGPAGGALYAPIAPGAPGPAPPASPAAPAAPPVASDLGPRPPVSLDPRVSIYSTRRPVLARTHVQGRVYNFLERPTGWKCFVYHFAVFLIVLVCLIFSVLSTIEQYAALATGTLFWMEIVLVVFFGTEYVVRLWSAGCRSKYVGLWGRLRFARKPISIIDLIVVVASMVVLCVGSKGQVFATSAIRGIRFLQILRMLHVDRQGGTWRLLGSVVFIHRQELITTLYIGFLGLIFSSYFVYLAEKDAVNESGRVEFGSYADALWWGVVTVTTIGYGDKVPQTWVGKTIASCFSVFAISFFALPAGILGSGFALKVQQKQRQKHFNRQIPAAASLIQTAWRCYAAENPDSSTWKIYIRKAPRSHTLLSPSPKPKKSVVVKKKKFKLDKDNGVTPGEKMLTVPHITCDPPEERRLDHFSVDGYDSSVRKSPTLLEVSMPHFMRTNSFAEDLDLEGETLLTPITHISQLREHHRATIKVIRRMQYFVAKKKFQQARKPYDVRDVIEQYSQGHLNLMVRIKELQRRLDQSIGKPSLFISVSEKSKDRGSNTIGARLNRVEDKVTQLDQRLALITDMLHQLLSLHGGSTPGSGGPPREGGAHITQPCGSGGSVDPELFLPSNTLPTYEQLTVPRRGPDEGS
KCNK9 inh: inhibitors of human KCNK9 two-pore domain potassium channel; Q9NPC2; HEK293 KCNK9, FluxOR thallium flux fluorescence; hits give low values; B-score at 10 µM; hit rate 1.2% among 310,000; AID 488922;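 active = ratio B-score over 3 SD below the library mean, with starting fluorescence within 5 SD of its mean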;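 also: negative B-score means less thallium flux so channel inhibition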
KCNQ1 pot: human KCNQ1 channel potentiation or activation. P51787. CHO-K1 KCNQ1, thallium flux FluxOR fluorescence; hits give high values. B-score at 10 µM. hit rate 0.35% among 310,000. AID 2648;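 active = fluorescence ratio B-score, a plate-corrected score, at least three library SD, with initial intensity B-score within 5 SD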
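Material: CHO-K1 cells stably expressing KCNQ1. Medium: assay buffer for compound exposure, DMSO matched across wells. Reagent: K+/Tl+ depolarizing stimulus. Compound dosing: single-concentration screen. Times: 37 °C overnight plating, 90-min dark dye load, 20-min compound pretreatment. Technique: FluxOR Tl+ flux fluorescence.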
KCNK3 block: human KCNK3 channel inhibition, primary screen; CHO-KCNK3 thallium flux, FluxOR fluorescence; hits give low values; hit rate 0.84% among 340,000; B-score at 10 µM;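 active = B-score under library mean minus 4 SD, starting fluorescence ratio at most library mean plus 5 SD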;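 also: more negative B-score means stronger inhibition of thallium flux through KCNK3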
KCNK3 inh conf: human KCNK3 channel inhibition, confirmation assay; hit rate 99% among 2,400; shares compounds with KCNK3 block; ratio percent of control, % at 10 µM; CHO-KCNK3 thallium flux, FluxOR fluorescence; 0% buffer, 100% carvedilol maximal block;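 active = ratio percent of control, averaged over triplicates, above buffer control mean plus 5 SD, cut at about 64% in these data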;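 also: ratio is the fluorescence rise from min to max over baseline after thallium stimulus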
KCNK3 noninduced: activity in cells without induced KCNK3 expression; thallium flux ratio (lower = more inhibition) at 10 µM; non-induced KCNK3 parental cells, FluxOR thallium flux; hits give low values; shares compounds with KCNK3 block; hit rate 40% among 2,400;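 active = thallium flux ratio, averaged over three wells, more than 5 SD below the buffer control mean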;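 also: host cells are CHO cells without KCNK3 induction; ratio is peak minus trough fluorescence over baseline then normalized to buffer controls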
Numbers without * were called inactive. Shown are actives, neighbours in structure and some others; about 3.8% of the full set was active somewhere.

Screening COc1ccc(Cl)cc1NC(=O)CN(C)C(=O)c1cc(-c2ccncc2)nc2ccccc12 returned hERG rescue -20, Kir21 inh -0.25, KCNQ1 inh inactive, KCNK9 inh inactive, KCNQ1 pot inactive, KCNK3 block -9.2*, KCNK3 inh conf 120* and KCNK3 noninduced 0.14*.
For O=[N+]([O-])C(=C1SCCS1)C(=C(Cl)Cl)N1CCCCC1 the results were hERG rescue -4, Kir21 inh 1.2, KCNQ1 inh inactive, KCNK9 inh inactive, KCNQ1 pot inactive, KCNK3 block -11*, KCNK3 inh conf 105* and KCNK3 noninduced inactive.
For CCC(=O)Nc1cc(OC)cc(OC)c1 the results were hERG rescue -10, Kir21 inh -1.7, KCNQ1 inh inactive, KCNK9 inh inactive, KCNQ1 pot inactive and KCNK3 block inactive.
O=C(CNC(=O)c1ccc(Cl)c([N+](=O)[O-])c1)OC1CCCCC1=O (stereo not given) was read as hERG rescue -8, Kir21 inh 0.67, KCNQ1 inh inactive, KCNK9 inh inactive, KCNQ1 pot inactive and KCNK3 block inactive.
`O=C(NCC(c1cccs1)N1CCOCC1)c1ccccc1NS(=O)(=O)c1cccc([N+](=O)[O-])c1` (stereo not given) gave hERG rescue -9, Kir21 inh 0.85, KCNQ1 inh inactive, KCNK9 inh inactive, KCNQ1 pot inactive and KCNK3 block inactive.
CCc1nc(SCC(=O)c2ccccc2)c2ccccc2n1 was read as hERG rescue -7, Kir21 inh -0.8, KCNQ1 inh inactive, KCNK9 inh inactive, KCNQ1 pot inactive, KCNK3 block -9.4*, KCNK3 inh conf 88* and KCNK3 noninduced inactive.
CN(C(=S)Nc1ccc(F)cc1)C(c1ccccc1)c1ccccc1 was read as hERG rescue -12, Kir21 inh 0.77, KCNQ1 inh inactive, KCNK9 inh inactive, KCNQ1 pot inactive, KCNK3 block -11*, KCNK3 inh conf 115* and KCNK3 noninduced inactive.
For O=c1c2c3c(sc2n(CCN2CCCC2)c(=O)n1Cc1ccco1)CCCCC3 the results were hERG rescue -8, Kir21 inh -2.2, KCNQ1 inh inactive, KCNK9 inh inactive, KCNQ1 pot inactive and KCNK3 block inactive.
`O=C(COC(=O)c1ccc(F)c([N+](=O)[O-])c1)NC(=O)NCc1ccccc1` gave KCNK3 block inactive.
Cc1nn(C(C)(C)C)c(OC(=O)C2CCCC2)c1S(=O)(=O)c1ccccc1 was read as hERG rescue -5, Kir21 inh -1.6, KCNQ1 inh inactive, KCNK9 inh inactive, KCNQ1 pot inactive, KCNK3 block -9.9*, KCNK3 inh conf 90* and KCNK3 noninduced inactive.
O=C(OCC(=O)N1CCN(Cc2ccccc2)CC1)c1cc(Cl)ccc1[N+](=O)[O-] was read as KCNK3 block inactive.
Cc1onc(-c2ccccc2)c1C(=O)OCCOc1ccc([N+](=O)[O-])cc1[N+](=O)[O-] was read as hERG rescue -13, Kir21 inh -1, KCNQ1 inh inactive, KCNK9 inh inactive, KCNQ1 pot inactive, KCNK3 block -10*, KCNK3 inh conf 92* and KCNK3 noninduced inactive.
`CCN(CC)c1ccc(NC(=O)Cn2c(C(C)NC(=O)c3ccc(C)cc3)nc3ccccc32)cc1` (stereo not given) gave hERG rescue -12, Kir21 inh 2.6, KCNQ1 inh inactive, KCNK9 inh inactive, KCNQ1 pot inactive and KCNK3 block inactive.
`CC(OC(=O)C1=COCCO1)C(=O)c1ccc(C(C)(C)C)cc1` (stereo not given) gave KCNK3 block inactive.
Screening O=C(NNC(=O)c1cc(-c2ccncc2)nc2ccccc12)Nc1ccc(F)cc1 returned hERG rescue -8, Kir21 inh 1.1, KCNQ1 inh inactive, KCNK9 inh inactive, KCNQ1 pot inactive and KCNK3 block inactive.
COc1ccc(Br)cc1CNC(=O)c1ccc2c(c1)N(C)CCS2 was read as hERG rescue -14, Kir21 inh -1.8, KCNQ1 inh inactive, KCNK9 inh inactive, KCNQ1 pot inactive, KCNK3 block -10*, KCNK3 inh conf 106* and KCNK3 noninduced inactive.
For O=C(Nc1ccc2nc(C3CC3)n(Cc3ccc(F)cc3)c(=O)c2c1)c1ccco1 the results were hERG rescue -8, Kir21 inh 0.84, KCNQ1 inh inactive, KCNK9 inh inactive, KCNQ1 pot inactive, KCNK3 block -9.9*, KCNK3 inh conf 89* and KCNK3 noninduced inactive.
For COc1ccc(CCNC(=O)CSc2cn(Cc3cccc(C)c3)c3ccccc23)cc1OC the results were hERG rescue -11, Kir21 inh -1.1, KCNQ1 inh inactive, KCNK9 inh inactive, KCNQ1 pot inactive, KCNK3 block -9.2*, KCNK3 inh conf 105* and KCNK3 noninduced inactive.
Cc1cc(C(=O)NNC(=O)CCCOc2ccccc2)c(C)o1 was read as hERG rescue -18, Kir21 inh -0.76, KCNQ1 inh inactive, KCNK9 inh inactive, KCNQ1 pot inactive and KCNK3 block inactive.
`CCO[C@H]1OC(C(=O)N2CCN(C)CC2)=C[C@@H](C2CC2)[C@@H]1CCCO` gave hERG rescue -5, Kir21 inh -0.39, KCNQ1 inh inactive, KCNK9 inh inactive, KCNQ1 pot inactive and KCNK3 block inactive.
CC(C)(C)c1ccc(OCCNC(=O)c2ncn[nH]2)cc1 was read as hERG rescue -9, Kir21 inh -0.3, KCNQ1 inh inactive, KCNK9 inh inactive, KCNQ1 pot inactive and KCNK3 block inactive.
CCOC(=O)C1=C(c2ccccc2)NC(SCC(=O)Nc2cccc(C)c2)=C(C#N)C1c1ccco1 (stereo not given) was read as hERG rescue -7, Kir21 inh -0.32, KCNQ1 inh inactive, KCNK9 inh -6.7*, KCNQ1 pot inactive, KCNK3 block -8.7*, KCNK3 inh conf 113* and KCNK3 noninduced inactive.
Screening O=C(C1CCCN(S(=O)(=O)c2cccc3nsnc23)C1)N1CC=C(c2ccccc2)CC1 (stereo not given) returned KCNK3 block -15*, KCNK3 inh conf 115* and KCNK3 noninduced inactive.
For CCOC(=O)c1sc2nc(CC(=O)OC)nc(N(C)CCc3ccccn3)c2c1C the results were hERG rescue -10, Kir21 inh 0.18, KCNQ1 inh inactive, KCNK9 inh inactive, KCNQ1 pot inactive, KCNK3 block -10*, KCNK3 inh conf 109* and KCNK3 noninduced inactive.
